According to PMC7744997 (Clinical Infectious Diseases: An Official Publication of …, 2020):
Like-named read-outs stand apart in the source and are kept apart here.

Experiments:
[1] = Safety/tolerability: adverse events in RSV-infected infants; assay type: in vivo, human
Outline: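 Adverse events were recorded over 28 days in infants given oral drug or placebo once daily for 7 days. Events were graded with the DMID Pediatric Toxicity Tables (November 2007), and the investigator judged relatedness to study drug. Events causing rehospitalisation were counted as serious. Vital signs, ECGs and physical examination were also done.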

[2] = assay type: in vivo, human
Outline: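 Population PK model built in adults and scaled to paediatrics, fitted to sparse heel- or finger-prick capillary samples. Weight-based oral doses were given once daily for 7 days in three age cohorts (≥6–≤24, 3–<6, >1–<3 months). Doses were escalated after data review committee assessment of PK and safety. AUC24h, Cmin and Cmax were estimated at day 1 and day 7, as mean with CV%.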

RSV-A and RSV-B strains = details: panel of laboratory-derived and clinically isolated RSV-A and RSV-B strains, in vitro; cited from earlier work
[3] = cohort 1a (≥6 to ≤24 mo), 2 mg/kg QD oral, n=4, Day 1
[4] = cohort 1a (≥6 to ≤24 mo), 2 mg/kg QD oral, n=4, Day 7
[5] = cohort 1b (≥6 to ≤24 mo), 6 mg/kg QD oral, n=4, Day 1
[6] = cohort 1b (≥6 to ≤24 mo), 6 mg/kg QD oral, n=4, Day 7
[7] = cohort 1c (≥6 to ≤24 mo), 8 mg/kg QD oral, n=4, Day 1
[8] = cohort 1c (≥6 to ≤24 mo), 8 mg/kg QD oral, n=4, Day 7
[9] = cohort 2a (≥3 to <6 mo), 1.5 mg/kg QD oral, n=4, Day 1
[10] = cohort 2a (≥3 to <6 mo), 1.5 mg/kg QD oral, n=4, Day 7
[11] = cohort 2b (≥3 to <6 mo), 4.5 mg/kg QD oral, n=4, Day 1
[12] = cohort 2b (≥3 to <6 mo), 4.5 mg/kg QD oral, n=4, Day 7
[13] = cohort 2c (≥3 to <6 mo), 6 mg/kg QD oral, n=1, Day 1
[14] = cohort 2c (≥3 to <6 mo), 6 mg/kg QD oral, n=1, Day 7
[15] = cohort 3a (>1 to <3 mo), 1 mg/kg QD oral, n=4, Day 1
[16] = cohort 3a (>1 to <3 mo), 1 mg/kg QD oral, n=4, Day 7
[17] = cohort 3b (>1 to <3 mo), 3 mg/kg QD oral, n=4, Day 1
[18] = cohort 3b (>1 to <3 mo), 3 mg/kg QD oral, n=4, Day 7
[19] = cohort 3c (>1 to <3 mo), 5 mg/kg QD oral, n=4, Day 1
[20] = cohort 3c (>1 to <3 mo), 5 mg/kg QD oral, n=4, Day 7
[21] = cohort 1d (≥6 to ≤24 mo), 9 mg/kg QD oral, n=4, Day 1
[22] = cohort 1d (≥6 to ≤24 mo), 9 mg/kg QD oral, n=4, Day 7

SMILES: CS(=O)(=O)CCCn1c(Cn2c(=O)n(CC(F)(F)F)c3ccncc32)cc2cc(Cl)ccc21 [JNJ-53718678]
- Grade 3 AEs (bronchiolitis, reported as serious AE), number ([1]; all JNJ-8678, n=37): 1
- Tolerability in RSV-infected infants ([1]; oral, once daily for 7 days): well tolerated
- Deaths, grade 4 AEs, AEs leading to discontinuation ([1]; whole study): No deaths, grade 4 AEs, or AEs leading to study discontinuation or permanent discontinuation of study drug were reported
- Mean AUC24h (CV%) [2, 3]: 6047.2 (17.5) ng × h/mL
- Mean Cmax (CV%) [2, 3]: 546.8 (35.7) ng/mL
- Mean Cmin (CV%) [2, 3]: 81.4 (58.8) ng/mL
- Mean AUC24h (CV%) [2, 4]: 7738.8 (27.4) ng × h/mL
- Mean Cmax (CV%) [2, 4]: 721.3 (31.2) ng/mL
- Mean Cmin (CV%) [2, 4]: 114.0 (77.7) ng/mL
- Mean Cmax (CV%) [2, 5]: 1960.5 (58.1) ng/mL
- Mean Cmin (CV%) [2, 5]: 155.5 (89.3) ng/mL
- Mean Cmax (CV%) [2, 6]: 3304.2 (12.3) ng/mL
- Mean Cmin (CV%) [2, 6]: 225.7 (66.5) ng/mL
- Mean Cmax (CV%) [2, 7]: 3346.9 (13.0) ng/mL
- Mean Cmin (CV%) [2, 7]: 244.1 (90.4) ng/mL
- Mean Cmax (CV%) [2, 8]: 4298.8 (11.2) ng/mL
- Mean Cmin (CV%) [2, 8]: 323.9 (95.7) ng/mL
- Target exposures ([2]; cohort 1c, ≥6–≤24 months, 8 mg/kg QD, AUC24h similar to adults): Cmin and Cmax target exposures were not reached
- Mean AUC24h (CV%) [2, 9]: 6658.4 (25.6) ng × h/mL
- Mean Cmax (CV%) [2, 9]: 727.5 (68.7) ng/mL
- Mean Cmin (CV%) [2, 9]: 88.3 (39.2) ng/mL
- Mean AUC24h (CV%) [2, 10]: 8620.9 (17.3) ng × h/mL
- Mean Cmax (CV%) [2, 10]: 938.0 (53.3) ng/mL
- Mean Cmin (CV%) [2, 10]: 124.0 (49.1) ng/mL
- Mean Cmax (CV%) [2, 11]: 2533.2 (25.0) ng/mL
- Mean Cmin (CV%) [2, 11]: 319.8 (16.9) ng/mL
- Mean Cmax (CV%) [2, 12]: 3021.8 (41.2) ng/mL
- Mean Cmin (CV%) [2, 12]: 363.0 (18.9) ng/mL
- Mean Cmax (CV%) [2, 13]: 2556.8 (…) ng/mL
- Mean Cmin (CV%) [2, 13]: 428.6 (…) ng/mL
- Mean Cmax (CV%) [2, 14]: 3131.0 (…) ng/mL
- Mean Cmin (CV%) [2, 14]: 517.3 (…) ng/mL
- Mean AUC24h (CV%) ([2]; cohort 2c (≥3 to <6 mo), 6 mg/kg QD oral, n=1, Day 7, listed as JNJ-8678, 6 mg/kg): 34 980 ng × h/mL
- Mean AUC24h (CV%) [2, 15]: 4495.6 (4.8) ng × h/mL
- Mean Cmax (CV%) [2, 15]: 374.2 (18.5) ng/mL
- Mean Cmin (CV%) [2, 15]: 72.6 (41.1) ng/mL
- Mean AUC24h (CV%) [2, 16]: 5827.0 (12.3) ng × h/mL
- Mean Cmax (CV%) [2, 16]: 498.0 (13.2) ng/mL
- Mean Cmin (CV%) [2, 16]: 100.9 (46.3) ng/mL
- Mean Cmax (CV%) [2, 17]: 958.2 (15.2) ng/mL
- Mean Cmin (CV%) [2, 17]: 342.9 (14.3) ng/mL
- Mean Cmax (CV%) [2, 18]: 1671.2 (14.6) ng/mL
- Mean Cmin (CV%) [2, 18]: 650.2 (15.5) ng/mL
- Mean Cmax (CV%) [2, 19]: 1866.6 (51.7) ng/mL
- Mean Cmin (CV%) [2, 19]: 458.7 (54.9) ng/mL
- Mean Cmax (CV%) [2, 20]: 3001.8 (25.1) ng/mL
- Mean Cmin (CV%) [2, 20]: 929.0 (62.1) ng/mL
- Mean AUC24h (CV%) ([2]; cohort 3c (>1 to <3 mo), 5 mg/kg QD oral, n=4, Day 7, listed as JNJ-8678, 5 mg/kg): 39 627 ng × h/mL
- Mean Cmax (CV%) [2, 21]: 2371.8 (70.8) ng/mL
- Mean Cmin (CV%) [2, 21]: 333.2 (62.3) ng/mL
- Mean Cmax (CV%) [2, 22]: 3389.4 (52.9) ng/mL
- Mean Cmin (CV%) [2, 22]: 615.9 (75.2) ng/mL
- Mean AUC24h (CV%) ([2]; cohort 1d (≥6 to ≤24 mo), 9 mg/kg QD oral, n=4, Day 7, listed as JNJ-8678, 9 mg/kg): 35 840 ng × h/mL
- 50% effective concentration (RSV-A and RSV-B strains): 0.09 to 9.50 ng/mL
